Lmaj promast – inhibitors of Leishmania major promastigote growth; Leishmania major promastigotes, resazurin fluorescence viability; inhibition, % at 10 µM; 9% of 200,000 active; in the data active = inhibition above about 50%;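 also: promastigotes grown with compound for 44 hours at 28 °C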
WT yeast gro inh – growth inhibition of WT yeast, mitochondrial fusion screen; mitochondrial fusion phenotypic screen, WT strain; inhibition, % at 10 µM; 2.1% of 190,000 active; AID 1362; in the data active = inhibition above about 58%; tested in S. cerevisiae
RAM network inh – inhibitors of the yeast RAM network. S. cerevisiae dse1pr::URA3 reporter, 5-FOA growth OD615, 2 d; analog-sensitive cbk1-as2 kinase mutant strain. 1.8% of 190,000 active. inhibition, % at 50 µM;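 active = inhibition above a set limit, 3 SD over mean compound inhibition, cut at about 8.4% in these data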;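 also: 0% = DMSO-only wells with no growth and 100% = 10 µM 1-NA-PP1 full growth; inhibition rescues growth on 5-FOA so higher OD means more RAM inhibition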
ABCG2 block – blocks JC-1 efflux by human ABCG2 transporter; Q9UNQ0; IgMXP3 cells, flow cytometry; inhibition, % at 6.6 µM; 0.1% of 190,000 active; AID 1325;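 active = inhibition above 80%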;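 also: 0% = DMSO and 100% = nicardipine control wells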
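Test system: IgMXP3 (ABCG2) plus far-red-tagged CCRF-Adr (ABCB1) cells / Amount: 3 million cells/mL in well / Reagent: JC-1 transporter substrate / Timing: 10 min compound exposure, 25 °C / Signal: flow cytometry, 530 nm JC-1 signal / Read-out: percent efflux inhibition, scaled nicardipine 100% to DMSO 0% / Benchmarks: nicardipine as high control, DMSO as low control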
ABCB1 block – blocks JC-1 efflux by human ABCB1 transporter; CCRF-Adr cells, flow cytometry; inhibition, % at 6.6 µM; 0.067% of 190,000 active; AID 1326; P08183; in the data active = inhibition above about 40%;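 also: 0% = vehicle and 100% = reference inhibitor; higher value means more JC-1 retained so stronger ABCB1 efflux block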
L major 1uM – inhibitors of Leishmania major promastigote growth, repeat at 1 uM | shares compounds with Lmaj promast | L. major promastigote growth, resazurin fluorescence, 48 h | inhibition, % at 1 µM | 13% of 1,100 active;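 active = inhibition above about 50% in both repeat tests, limit read from the data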
The depositor's hits bear a star; . = no result shown. An excerpt weighted towards active compounds, which were near 12% of everything screened.

SMILES | Lmaj promast | WT yeast gro inh | RAM network inh | ABCG2 block | ABCB1 block | L major 1uM
CCCN1C(=O)C2(SC(NC(C)=O)=NN2C(C)=O)c2cc(C)ccc21 (stereo not drawn) | -3.0 | 2.8 | 0.1 | 4.9 | 0.4 | .
c1cncc(-c2nnc(-c3cccnc3)nn2)c1 | 96.6* | 13.6 | 1.3 | 4.7 | 0.2 | -22.4
O=c1c2ccccc2c2c(O)nc(-c3ccccc3)n2n1Cc1ccccc1 | -5.5 | -1.9 | 2.6 | 1.1 | 0.1 | .
CCOc1ccc2nc(NS(C)(=O)=O)sc2c1 | -4.9 | -9.8 | 1.9 | 0.2 | -0.1 | .
CC1=C(c2ccc(Cl)cc2)[N+](=O)C(C)(C)N1[O-] | -6.0 | -17.5 | 0.4 | 11.3 | 0.8 | .
Cc1c(C(=O)O)oc2ccc(S(=O)(=O)NC3CCCCCCC3)cc12 | -9.2 | 2.1 | 4.7 | 4.5 | -1.3 | .
COc1ccc2cc3cc(C(=O)Nc4cc(OC)c(OC)c(OC)c4)oc3nc2c1 | 4.5 | -11.3 | 1.5 | 0.8 | 1.0 | .
Clc1ccc2[nH]cc(-c3nnnn3-c3ccc4ccccc4c3)c2c1 | 98.7* | 7.7 | 2.4 | -1.6 | -0.8 | 85.9*
Cc1onc(-c2c(Cl)cccc2Cl)c1C(=O)N1CCCc2ccccc21 | 92.2* | 10.7 | 1.0 | 5.5 | 1.0 | -19.6
COc1ccc(CCc2nnc(CCC(=O)NCc3cc(C(C)C)no3)o2)cc1 | -5.7 | 11.2 | 0.6 | 0.4 | 0.3 | .
CCCCCCCC1CC(CSC(=N)N)OC1=O (stereo not drawn) | 100.1* | -7.4 | 1.4 | -0.1 | 0.0 | 8.4
CN(C)CCNC(=O)/C=C/c1cn(-c2ccccc2)nc1-c1cc2ccccc2oc1=O | 21.6 | -7.0 | -0.6 | 0.9 | -0.2 | .
Cc1onc(C(=O)N2CCC(C(N)=O)CC2)c1-c1ccccc1Cl | -10.8 | 1.1 | 0.9 | 2.4 | 0.5 | .
O=C/C(=C\Nc1ccccn1)c1nc2cc(Cl)ccc2o1 | 71.8* | 8.5 | 1.0 | 3.5 | -0.4 | -1.1
c1ccc(COn2nnc3ccccc32)c(COn2nnc3ccccc32)c1 | 86.9* | 0.3 | 3.2 | 69.2 | 1.9 | -9.2
COCCCNC(=O)/C=C/c1ccc(Cl)cc1Cl | -2.1 | 2.2 | -0.3 | 7.1 | 0.3 | .
C1CCC(OCCN2CCN(CCOC3CCCCC3)CC2)CC1 | 94.5* | 2.7 | 0.6 | -0.1 | 1.0 | 46.0
O=C1c2ccccc2-c2onc3ccc(Oc4ccccc4)c1c23 | 100.3* | 29.3 | 1.6 | 30.4 | 3.8 | -13.3
Cc1cccc2sc(NC(=O)c3cccc(S(=O)(=O)N4CCc5ccccc54)c3)nc12 | 95.9* | 9.9 | 4.5 | -14.3 | -1.0 | -3.3
COc1cc2c(cc1OC)C(c1ccc(-c3ccccc3Cl)o1)=NCC2 | 68.1* | 66.8 | 1.2 | 7.7 | 1.5 | 2.5
C=CCc1ccc(OCCCCCN2CCOCC2)c(OC)c1 | 99.9* | 20.0 | 2.1 | 5.3 | 1.5 | 58.3*
COc1ccccc1NS(=O)(=O)c1cccc(C(=O)N/N=C2\CC(=O)CC(C)(C)C2)c1 | -7.5 | 2.5 | 2.5 | 0.4 | -0.4 | .
COc1ccc(C(=O)/C=C/c2cn(CN3CCN(C)CC3)c3ccccc23)cc1 | 93.4* | -14.3 | 0.7 | 5.2 | 1.5 | -4.7
CN(CCN1CCc2ccccc2C1)Cc1nc(Cc2ccccc2F)no1 | 85.1* | 3.1 | -1.7 | 0.4 | 0.1 | 71.7*
COCCNc1nnc(SCC(=O)c2ccc3c(c2)OCO3)s1 | 0.3 | -1.3 | 3.0 | 2.9 | 0.1 | .
SMILES | Lmaj promast | WT yeast gro inh | RAM network inh | ABCG2 block | ABCB1 block | L major 1uM
N#CC1=C(N)OC2=C(C(=O)CCC2)C12C(=O)N1CCCc3cccc2c31 (stereo not drawn) | 59.6* | -8.6 | 0.3 | 4.5 | 0.7 | -14.0
O=C(CSc1nc2ccccc2[nH]1)N1c2ccccc2Sc2ccccc21 | 22.7 | 44.7 | 4.3 | -2.5 | 0.3 | .
CCOc1nc(-c2ccccc2)ccc1-c1noc(-c2ccco2)n1 | 0.7 | 15.5 | 4.7 | 32.6 | -0.3 | .
COc1cccc(C2CCCN2Cc2nc(-c3cnccn3)no2)c1 (stereo not drawn) | -6.9 | 1.1 | 0.6 | 0.8 | 0.2 | .
COc1ccc(C)cc1NC(=O)C(c1ccccc1)N1CCNC(=O)C1 (stereo not drawn) | -4.9 | -3.7 | 0.8 | 5.5 | 1.8 | .
COC(=O)[C@H](Cc1ccccc1)NC(=O)O[C@@H]1C(=O)c2cc(Br)ccc2O[C@H]1c1cccc(OC)c1 | -2.5 | 11.6 | 6.0 | 11.0 | 1.8 | .
COc1cc(NC(=O)CN2CCCCC2)c(C)cc1[N+](=O)[O-] | 1.9 | -6.9 | 2.2 | 10.9 | 0.5 | .
